Bioassay records: PubChem, Sanford-Burnham Center for Chemical Genomics
The list is a sample of the results.
Apaf1 activ = activators of human Apaf-1 apoptosome, primary screen, biochemical, DEVD-Rh110 fluorescence, uHTS. Apoptotic protease-activating factor 1 (Homo sapiens), O14727. Apaf-1 apoptosome caspase-3 activation; stronger effect = lower value. activity change, negative = activation, % at 20 µM. actives 0.31% (n = 330,000). AID 489031, 2010;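 active = activity change at or below -40% at 20 µM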
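System: Reconstituted apoptosome of Apaf-1, cytochrome c, caspase-9, procaspase-3 | Reagent: dATP, cytochrome c, and (Z-DEVD)2-Rh110 caspase-3 substrate | Times: 30 min compound preincubation and 50 min reaction, both room temperature | Detection: Caspase-3-released Rh110 fluorescence, 540 nm emission, 480 nm excitation | Measure: Caspase-3 activity via Apaf-1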
Rh110 act interf = Rh110 fluorescence interference by putative Apaf-1 activators, confirmation, artefact control for Apaf-1 activator project, biochemical, 20 µM. quenched caspase reaction, Ex480/Em540. fluorescence interference (activity change), % at 20 µM, hits read low. 980 tested, under 10 active. shares compounds with Apaf1 activ;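 active = mean activity change at or below -40% when tested at 20 µM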
Apaf-1 act conf2 = Apaf-1 activators, single-dose retest, confirmation, biochemical, fluorescence, DEVD-Rh110, 20 µM. shares compounds with Apaf1 activ. reconstituted apoptosome caspase-3 activity; stronger effect = lower value. activity change, negative = activation, % at 20 µM. actives 5% (n = 980);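 active = mean activity change at or below -40%, meaning activation of 40% or more, at 20 µM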
Fluor interf act = fluorescence interference of Apaf-1 activator hits, dose response, artefact control for Apaf-1 activator project; shares compounds with Apaf1 activ; fluorescence interference counterscreen, Apaf-1 activator assay; EC50, µM; 55 tested, under 10 active; call rule not given here
* marks the source's active call; other numbers are inactive results; x = no result shown.

SMILES	Apaf1 activ	Rh110 act interf	Apaf-1 act conf2	others
COc1ccc(S(=O)(=O)Nc2cccc3c2O[C@H](CN(C)Cc2ccccc2)[C@@H](C)CN([C@H](C)CO)C3=O)cc1	53	x	x
O=C(N/N=C/c1ccc(O)c2ncccc12)c1cccc(Br)c1	-68*	-1	-4
CCCCCc1ccc(OCCCC[n+]2cccc(C)c2)c(CCCCC)c1	61	x	x
CSc1ccccc1NC(=O)CN(C)C(=O)c1ccc2c(c1)OCCO2	-74*	7	5
Cc1cc(/C=C\c2ccc3cc(N(C)C)ccc3[n+]2C)c(C)n1-c1ccccc1	43	x	x
COc1ccc(C(=O)COC(=O)CCCN=C2NS(=O)(=O)c3ccccc32)c(OC)c1	51	x	x
CCCCCCc1cc2cc(-c3nnc(-c4ccccc4O)o3)c(=O)oc2cc1O	-140*	10	-43*	Fluor interf act=>100
CN(Cc1c(F)cccc1Cl)C(=O)c1ccc(COc2ccccc2)cc1	53	x	x
CCN(CC)CCNC(=O)c1ccc2c(c1NCCO)C(=O)c1ccccc1C2=O	54	x	x
CCN1CCN(Cc2ccc(NC(=O)c3cc(NC(=O)c4cncc(-c5ccc(C#N)cc5)c4)cc(OC)c3)cc2C(F)(F)F)CC1	54	x	x
CCCC(C)NC(=O)c1cc(C(=O)OC)cc([N+](=O)[O-])c1 (centres undefined)	-108*	-2	11
CC(=O)N(/N=C1\Sc2ccccc2C1=O)c1ccccc1C	90	x	x
Cc1ccc(S(=O)(=O)Nc2ccccc2F)cc1C(=O)NCc1ccco1	-54*	11	11
CCOc1ccc2noc3c2c1C(=O)c1ccccc1-3	76	x	x	Fluor interf act=14*
CC(=O)Nc1ccc(S(=O)(=O)NCc2ccc3c(c2)cc(C)n3C)cc1	51	x	x
COCCCNC(=O)c1ccc2c3c(onc13)-c1ccccc1C2=O	80	x	x
[O-][n+]1cccc2c(Br)cc(Br)c(O)c21	73	x	x
CC1=NN(c2ccc(Br)cc2)C(=O)/C1=C/c1ccc(-c2ccccc2C(=O)O)o1	78	x	x
Cc1ccc(C)c(NC(=O)CN(C)C(=O)c2cccc(S(=O)(=O)N3CCN(Cc4ccccc4)CC3)c2)c1	41	x	x
CC(C)CCn1c(N)c(S(=O)(=O)c2cccs2)c2nc3ccccc3nc21	51	x	x
COc1ccc(Br)cc1C1CC(=O)N2CN(C)CSC2=C1C#N (centres undefined)	42	x	x
Cc1noc(NS(=O)(=O)c2ccc(N/C=C\C(=O)c3ccc(F)cc3)cc2)c1C	-111*	-3	21
Nc1ccc2nn(-c3ccc(F)cc3)nc2c1	88	x	x
CC(=O)c1cccc(N(CC(=O)Nc2ccccc2C(=O)N2CCCC2)S(C)(=O)=O)c1	-323*	x	x
CC(C)C[C@H](NC(=O)c1nc[nH]c1C(=O)N[C@@H](CCCCN)C(=O)OC(C)(C)C)C(=O)OC(C)(C)C	43	x	x
SMILES	Apaf1 activ	Rh110 act interf	Apaf-1 act conf2	others
O=C(OCC(=O)c1c[nH]c2ccccc12)c1cc(Br)ccc1O	-339*	8	9
COc1cccc(N2CCN(CC(=O)Nc3ccccc3C(=O)NCCc3ccccc3)CC2)c1	50	x	x
Cc1ccc2c(CN3CCCCC3C)cc(=O)oc2c1C (centres undefined)	-50*	4	9
Cc1cc(C(=O)N/N=C2\CC(=O)c3ccccc32)c(C)n1-c1ccc(F)cc1	69	x	x
Cn1ccnc1C(O)c1ccc(OCc2ccccc2)cc1 (centres undefined)	-355*	7	1
C[C@@H]1CCCCCCCCC(=O)OCCN[C@H](C)CCCCCCCCC(=O)OCCN[C@H](C)CCCCCCCCC(=O)OCCN1	68	x	x
O=C(NC(=S)Nc1ccc(CN2CCCCC2)cc1)c1cccc(OCc2ccccc2)c1	43	x	x
CCc1nc(N2CCN(C(C)=O)CC2)c2c3c(sc2n1)CC(C(C)(C)C)CC3 (centres undefined)	42	x	x
COc1ccc(NC(=O)[C@@H](NC(=O)N2C[C@H]3C[C@@H](C2)c2cccc(=O)n2C3)C(C)C)cc1OC	62	x	x
CCOc1cc(/C=C2\C(=O)N(c3nc(-c4ccc(Br)cc4)cs3)N=C2c2ccccc2)ccc1O	53	x	x
COc1ccc2[nH]c3c(=O)n(/N=C/c4ccc(OC)c(CN5CCCC5)c4)c(C)nc3c2c1	43	x	x
O=C(c1ccc2nc(-c3ccco3)c(-c3ccco3)nc2c1)N1CCN(c2ccccc2)CC1	40	x	x
O=C(N/N=C/c1cn(-c2ccccc2)nc1-c1cccnc1)c1ccccc1	-52*	0	16
c1cc2c3c(cccc3c1)NC1(CCC3(CC1)Nc1cccc4cccc(c14)N3)N2	40	x	x
